Measurements as given in ChEMBL document CHEMBL4184128, “Design, synthesis and biological evaluation of (E)-3,4-dihydroxystyryl 4-acylaminophenethyl sulfone, sulfoxide derivatives as dual inhibitors of HIV-1 CCR5 and integrase” (Bioorg Med Chem, 2017).

Key:
[1] = Cytotoxicity against human TZM-bl cells assessed as reduction in cell viability after 2 days by CCK-8 assay; type: cell-based
Summary of the method: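 TZM-bl cells seeded at 1×10^5 cells/mL and exposed to compound at 1000, 200, 40, 8 and 1.6µM, dissolved in DMSO cell freezing medium. Cells kept at 37°C, 5% CO2, in triplicate wells, with a medium-only control. After 2 days, CCK-8 was added for 3–4 h and A450 was read. Survival % = A450 treated/control ×100. CC50 is the concentration giving 50% cytotoxicity.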

[2] = molecular target: C-C chemokine receptor type 5 (Homo sapiens) (UniProt P51681); assay: Inhibition of CCR5 in human TZM-bl cells infected with HIV1 Bal R5 assessed as antiviral activity by measuring reduction in viral infection at 50 uM pre-incubated with cells followed by viral infection measured after 3 days by luciferase reporter gene assay; type: functional, cell-based
Summary of the method: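 TZM-bl cells were plated, and medium was replaced after 12 h with compound at 50μM in duplicate wells. HIV-1 Bal (R5) at 200TCID50 was added with DEAE at 10μg/mL final. Plates were incubated 3 days at 37°C, 5% CO2. Luciferase substrate in lysis buffer reacted 2 min at room temperature, protected from light. Inhibition % was taken as the decrease in signal relative to virus control, as the mean of two wells.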

[3] = molecular target: Human immunodeficiency virus type 1 integrase (Human immunodeficiency virus 1, UniProt Q7ZJM1); assay: Binding affinity to HIV1 integrase by surface plasma resonance method
Summary of the method: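 IN protein amine-coupled to a CM5 sensor chip (~10000RU) on a Biacore T200. Runs at 25°C in PBST running buffer, flow 30μL/min. Compounds were injected at graded concentrations (200μM, 100μM, 50μM, 25μM, 12.5μM, etc.). Sensorgrams were solvent-corrected and reference flow cell subtracted. KD came from a 1:1 kinetic binding fit.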

C-C chemokine receptor type 5 (Homo sapiens), sequence (P51681 whole entry, looked up): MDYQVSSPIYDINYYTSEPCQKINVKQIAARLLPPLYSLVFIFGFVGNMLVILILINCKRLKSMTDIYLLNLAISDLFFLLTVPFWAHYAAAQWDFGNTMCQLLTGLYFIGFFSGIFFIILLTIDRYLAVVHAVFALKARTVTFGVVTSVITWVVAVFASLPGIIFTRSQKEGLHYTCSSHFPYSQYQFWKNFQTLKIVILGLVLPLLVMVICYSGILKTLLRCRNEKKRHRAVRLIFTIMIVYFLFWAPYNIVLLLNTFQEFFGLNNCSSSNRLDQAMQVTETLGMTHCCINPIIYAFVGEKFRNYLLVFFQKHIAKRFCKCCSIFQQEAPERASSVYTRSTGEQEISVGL
Human immunodeficiency virus type 1 integrase, sequence (Q7ZJM1 whole entry): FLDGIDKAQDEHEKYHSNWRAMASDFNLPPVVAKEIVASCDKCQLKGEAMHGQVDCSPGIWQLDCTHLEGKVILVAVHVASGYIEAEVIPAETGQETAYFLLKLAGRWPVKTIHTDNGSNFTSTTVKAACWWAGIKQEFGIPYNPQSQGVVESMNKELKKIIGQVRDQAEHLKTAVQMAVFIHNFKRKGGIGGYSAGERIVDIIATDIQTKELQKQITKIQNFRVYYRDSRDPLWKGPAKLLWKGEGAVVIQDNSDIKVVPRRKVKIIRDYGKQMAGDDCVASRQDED

SMILES | CC50 at 48 h [1] [µM] | inhibition [2] [%] | Kd [3] [µM]
CC(=O)Oc1ccc(/C=C/S(=O)(=O)CCc2ccc(NC(=O)c3ccc(F)cc3)cc2)cc1OC(C)=O | 162 | 26.2 | 
CC(=O)Oc1ccc(/C=C/S(=O)(=O)CCc2ccc(NC(=O)c3ccccc3)cc2)cc1OC(C)=O | 108 | < 20 | 207
COc1ccc(C(=O)Nc2ccc(CCS(=O)(=O)/C=C/c3ccc(OC(C)=O)c(OC(C)=O)c3)cc2)cc1 | 858 | < 20 | 
O=C(Nc1ccc(CCS(=O)(=O)/C=C/c2ccc(O)c(O)c2)cc1)c1ccc([N+](=O)[O-])cc1 | 483 | 23.4 | 
O=C(Nc1ccc(CC[S+]([O-])/C=C/c2ccc(O)c(O)c2)cc1)c1ccccc1 (centres undefined) | 157 | 68.4 | 142
O=C(Nc1ccc(CC[S+]([O-])/C=C/c2ccc(O)c(O)c2)cc1)c1ccc(F)cc1 (centres undefined) | 127 | 64.6 | 
O=C(Nc1ccc(CCS(=O)(=O)/C=C/c2ccc(O)c(O)c2)cc1)c1cc(F)cc(F)c1 | 414 | 33 | 
O=C(Nc1ccc(CCS(=O)(=O)/C=C/c2ccc(O)c(O)c2)cc1)c1ccc(F)cc1 | > 1000 | < 20 | 
CC(=O)Oc1ccc(/C=C/S(=O)(=O)CCc2ccc(NC(=O)c3ccc(C)cc3)cc2)cc1OC(C)=O | 177 | < 20 | 
O=C(Cc1cccs1)Nc1ccc(CCS(=O)(=O)/C=C/c2ccc(O)c(O)c2)cc1 | 569 | < 20 | 
COc1ccc(C(=O)Nc2ccc(CC[S+]([O-])/C=C/c3ccc(O)c(O)c3)cc2)cc1 (centres undefined) |  | 34.1 | 
O=C(Nc1ccc(CC[S+]([O-])/C=C/c2ccc(O)c(O)c2)cc1)c1cc(F)cc(F)c1 (centres undefined) |  | 41.8 | 
COc1ccc(C(=O)Nc2ccc(CCS(=O)(=O)/C=C/c3ccc(O)c(O)c3)cc2)cc1 | > 1000 | < 20 | 
O=C(Nc1ccc(CC[S+]([O-])/C=C/c2ccc(O)c(O)c2)cc1)C12CC3CC(CC(C3)C1)C2 (centres undefined) |  | 64.7 | 
Cc1nnc(C(C)C)n1[C@@H]1C[C@H]2CC[C@@H](C1)N2CC[C@H](NC(=O)C1CCC(F)(F)CC1)c1ccccc1 [MARAVIROC] | > 1000 |  | 
CC(=O)Oc1ccc(/C=C/S(=O)(=O)CCc2ccc(NC(=O)Cc3cccs3)cc2)cc1OC(C)=O | 161 | 23 | 
CC(=O)Oc1ccc(/C=C/S(=O)(=O)CCc2ccc(NC(=O)c3ccc([N+](=O)[O-])cc3)cc2)cc1OC(C)=O | 160 | 52.2 | 
O=C(Nc1ccc(CCS(=O)(=O)/C=C/c2ccc(O)c(O)c2)cc1)C1CCCCC1 | 638 | 45.9 | 115
CC(=O)Oc1ccc(/C=C/S(=O)(=O)CCc2ccc(NC(=O)C34CC5CC(CC(C5)C3)C4)cc2)cc1OC(C)=O | 182 | 23.7 | 
O=C(Nc1ccc(CCS(=O)(=O)/C=C/c2ccc(O)c(O)c2)cc1)c1ccccc1 | 238 | < 20 | 160
O=C(Nc1ccc(CCS(=O)(=O)/C=C/c2ccc(O)c(O)c2)cc1)C12CC3CC(CC(C3)C1)C2 | 786 | 21.6 | 
CC(=O)Oc1ccc(/C=C/S(=O)(=O)CCc2ccc(NC(=O)c3cc(F)cc(F)c3)cc2)cc1OC(C)=O | 225 | < 20 | 
CC(=O)Oc1ccc(/C=C/S(=O)(=O)CCc2ccc(NC(=O)C3CCCCC3)cc2)cc1OC(C)=O | 169 | < 20 | 
O=C(Nc1ccc(CC[S+]([O-])/C=C/c2ccc(O)c(O)c2)cc1)C1CCCCC1 (centres undefined) |  | 52.7 | 
Cc1ccc(C(=O)Nc2ccc(CCS(=O)(=O)/C=C/c3ccc(O)c(O)c3)cc2)cc1 | 168 | < 20 | 
